The list is not random: actives were taken first. Their share in the collection is about 2.5%.
MsrA inh – bovine MsrA inhibition | purified bovine MsrA, absorbance read-out | inhibition, % at 15.5 µM | 360,000 compounds, 0.75% hits | AID 651718; in the data active means inhibition above about 4.5%;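 further: 0% = vehicle wells with enzyme and 100% = reference inhibitor wells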
NadD block – blocks S. aureus nicotinate mononucleotide adenylyltransferase. purified NadD enzyme, colorimetric absorbance read-out. inhibition, % at 20 µM. 360,000 compounds, 0.78% hits. AID 602399; in the data active means inhibition above about 26%
GalR3 antagonist – human GalR3 antagonism; O60755; HEK293 GalR3-CNG cAMP membrane potential fluorescence; galR3 body fused to GalR1 C-terminus; inhibition, % at 3 µM; 360,000 compounds, 0.44% hits; AID 651719;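 active means inhibition above the screen-wide average plus 3 SD, cut at about 13% in these data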;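 further: forskolin and galanin both at EC90 stimulate the cells; cAMP rise reported by CNG channel membrane potential dye signal; 0% = forskolin plus galanin with DMSO and 100% = forskolin alone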
Target sequence (O60755 1-299 limits assumed): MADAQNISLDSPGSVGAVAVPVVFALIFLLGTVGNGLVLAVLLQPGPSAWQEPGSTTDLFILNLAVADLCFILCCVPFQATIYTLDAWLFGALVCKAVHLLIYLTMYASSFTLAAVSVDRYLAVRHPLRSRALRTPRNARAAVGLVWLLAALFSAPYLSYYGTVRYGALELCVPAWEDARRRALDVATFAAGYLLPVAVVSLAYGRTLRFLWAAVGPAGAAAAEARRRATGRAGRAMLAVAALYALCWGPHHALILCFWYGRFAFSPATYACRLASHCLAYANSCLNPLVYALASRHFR
NR2E3 ag-1 – agonists of human NR2E3 nuclear receptor; inhibition of corepressor binding, % at 3.98 µM; AID 602229; 360,000 compounds, 0.35% hits; CHO-S Gal4-NCOR/VP16-NR2E3 two-hybrid, luciferase; Q9Y5X4;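 active means inhibition above the mean of all tested compounds plus 3 SD, cut at about 70% in these data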;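 further: 0% = DMSO with NR2E3 transfected cells and 100% = cells lacking NR2E3 construct; higher means lower luciferase signal from less NR2E3 corepressor binding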
MsrA act – activators of bovine methionine sulfoxide reductase A. activation, % at 10.6 µM. purified bovine MsrA, absorbance read-out. 360,000 compounds, 0.3% hits. AID 602163; in the data active means activation above about 7.5%;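 further: 0% = vehicle and 100% = reference activator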
NR2E3 ag-2 – agonists of human nuclear receptor NR2E3; inhibition of corepressor binding, % at 4.78 µM; GST-NR2E3/biotin-RetCOR TR-FRET, 1536-well; AID 2300; 320,000 compounds, 0.12% hits; Q9Y5X4;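 active means percent inhibition above the cutoff of mean plus 3 SD of all tested compounds, set per screening campaign, cut at about 20% in these data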;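 further: 0% = DMSO wells and 100% = biotin wells as full block of FRET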
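system = GST-tagged NR2E3 plus biotinylated RetCOR corepressor | input = 1.35 nM GST-NR2E3 | also added = 7 nM biotin-RetCOR | schedule = 5 h incubation at 4 °C | measured by = TR-FRET with europium anti-GST and streptavidin-D2, 340 nm excitation | read-out = percent loss of FRET ratio relative to control wells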
NadD conf – NadD (S. aureus) inhibition, single concentration confirmation; shares compounds with NadD block; purified S. aureus NadD, colorimetric enzyme assay; inhibition, % at 20 µM; 2,000 compounds, 13% hits; AID 624309; in the data active means inhibition mostly above about 42%, no sharp cut-off; inactive means mostly below about 42%
Starred values were filed as active, the others as inactive; . = no result shown.

SMILES	MsrA inh	NadD block	GalR3 antagonist	NR2E3 ag-1	MsrA act	NR2E3 ag-2	NadD conf
COCCn1c(=NC(=O)c2cc(Cl)sc2Cl)sc2cc(S(N)(=O)=O)ccc21	0	15	0	-14	-6	3	.
CCOc1cccc(=O)c2c(C)n(CC(=O)c3ccccc3)c(C)c12	0	48*	1	-24	-1	0	26
Cc1ccc(CN2CCN(CC(=O)N=Nc3c(O)[nH]c4ccccc34)CC2)cc1	1	-3	0	-5	-5	-1	.
Cn1cc(/C=C(\NC(=O)c2ccccc2)C(=O)NCCN2CCOCC2)c2ccccc21	5	-4	-6	8	-15	-3	.
NC(Cc1ccc(C(F)(F)F)cc1)c1csc(NC(=O)Nc2ccccc2Oc2ccccc2)n1 (stereo not given)	-3	34*	-6	-24	-1	.	9
O=C(CNC(=O)c1ccc(Br)cc1)NC1=NCCS1	0	3	-10	-23	-7	-1	.
COc1cc(NCCCCCCN)c2ncccc2c1OC	-1	51*	-5	-6	6	.	22
N#CCC(=O)Nc1ccc(C(=O)OC(C(=O)Nc2ccc([N+](=O)[O-])cc2Br)c2ccccc2)cc1 (stereo not given)	0	46*	-4	4	-8	.	39
COCCn1nnnc1C(c1cccs1)N1CCN(c2nc3ccccc3s2)CC1 (stereo not given)	0	2	-2	-14	0	2	.
CCOCCCNC(=S)N(Cc1ccccc1)Cc1nc2ccccc2c(=O)[nH]1	1	2	4	-4	-5	3	.
O=C(O)CC/C(=C/c1cccc(NC(=O)c2ccccc2Cl)c1)c1nc2ccccc2s1	2	47*	-6	2	-9	.	40
CC(=O)Oc1ccc(/C=C2/C(=O)N(c3ccccc3)N=C2C)cc1	0	1	4	-12	-1	5	.
Cc1ccc2oc(-c3cccc(NC(=S)NC(=O)/C=C/c4ccco4)c3)nc2c1	3	32*	3	-58	-4	1	-8
Cc1ccc(S(=O)(=O)Nc2cccc(-c3ccc(N4CCCCCC4)nn3)c2)cc1	1	34*	-1	-72	-4	4	21
CCCCn1c(NC(=O)CC)c(C#N)c2nc3ccccc3nc21	0	0	-3	12	-13	-1	.
N#Cc1c(NC(=O)CSc2ncnc3sccc23)oc(-c2ccco2)c1-c1ccco1	1	58*	-6	-36	-1	-5	58*
Cc1ccc(C(=O)Nc2nc(-c3ccccn3)cs2)cc1S(=O)(=O)N1CCOCC1	0	31*	-7	27	-1	3	22
Cc1ccc([N+](=O)[O-])cc1-c1ccc(/C=N/NC(=O)c2cc3c(ccc4ccccc43)o2)o1	0	33*	-1	5	-6	5	-5
COc1ccc2c(Cl)c(C(=O)OCC(=O)c3ccc4c(c3)NC(=O)CO4)sc2c1Cl	0	40*	-6	11	-7	.	0
CCOc1ccc(C(=O)Nc2cc(-c3nc4ccccc4[nH]3)ccc2Cl)cc1[N+](=O)[O-]	2	34*	2	-11	-2	1	13
C=CCOc1ccc(CNC(C)(C)CO)cc1OC	-1	-2	-4	-12	1	1	.
Cc1cc(-c2nnc(SCC(=O)Nc3nc(-c4ccc(Cl)cc4)cs3)o2)no1	2	27*	-6	-23	1	0	2
Oc1ccccc1/C=N/n1c2ccccc2c2ccccc21	-1	2	-9	-38	-4	0	.
FC(F)Oc1ccc(NC(=S)NC2CCSc3ccccc32)cc1 (stereo not given)	0	-5	-2	24	1	.	.
